The nature of test [1]: Her2 expression decrease, cell viability multiplex – SKBR3 breast tumor cells, AlphaScreen, ATP viability, primary screen (AID 461;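 active = Her2 level under about 52% in both replicate screens, with viability over 70% of control, limit read from the data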;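 for Her2 level: lower value means less Her2 protein in the cells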;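 for viability: percent of carrier control wells set as 100% viability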). The following applies: SKBR3 Her2 protein level, 18-24 h, measured here: SKBR3 viability, ATP luminescence, at 10 µM. For orientation: In Alpha technology, singlet oxygen from a donor bead excites a nearby acceptor bead.
Test [2] addresses Receptor tyrosine-protein kinase erbB-2 (Homo sapiens) (UniProt P04626). The test is described as above. The settings on record: 18-24 h, at 10 µM, stronger effect = lower value.
Test [3] is described as follows: reduced viability of SK-BR-3 breast cancer cells – cell-based, 24 h, human, pilot screen (AID 572;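 active = viability at or below 10% of carrier control in both of two separate runs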;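 note: compound exposure lasted between 18 and 24 h rather than exactly 24 h; 100% = carrier-treated control wells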). The following applies: SK-BR-3 viability, CellTiter-Glo luminescence, at 10 µM, stronger effect = lower value. On the technique in general: ATP-based viability assays read luminescence as a measure of living cells.
A short description of test [4]: HUVEC growth inhibition – cell-based, human, primary screen (AID 575;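 active = viability at or below 30% in both replicate assays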;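 note: 100% = median of untreated cell wells with 0.1% DMSO on each plate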). The following applies: HUVEC proliferation, CellTiter-Glo luminescence, 72 h; at 10 µM; stronger effect = lower value. The gist of the method:
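material = primary HUVEC, no more than 12 passages | input = 1250 cells per well | controls = vehicle and MePR control wells | measured by = CTG luminescence | times = 72 h compound incubation | format = collagen-coated 384-well format | read-out = % viability vs DMSO wells | doses = single 10 µM dose, 0.1% DMSO, from 5x medium stock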

Test [5] in a line: H69AR cell proliferation blockers – human, duplicate replicates, primary screen (AID 580).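 Note: 100% = mean luminescence of untreated wells and 0% = no signal.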 The settings on record: H69AR lung tumor cells viability, ATP luminescence, 72 h; at 10 µM; stronger effect = lower value.
Test [6] in a line: MRP1 drug-resistance reversers in H69AR cells – cell-based, doxorubicin co-treatment, pilot screen (AID 601;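 active = viability loss from added drug above about 55%, and viability with drug at most 40%, in both replicates, limit read from the data, passing the limit was not always enough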). The following applies: CellTiter-Glo, 72 h, at 10 µM; for differential viability (reversal): stronger effect = higher value.
Test [7] is described as follows: yeast transport mutant growth inhibition pilot in 384-well plates, post-Golgi transport modulator project (AID 636; in the data active = inhibition above about 31%). The following applies: absorbance 615 nm, about 18 h, stronger effect = higher value.
Test [8] is described as follows: growth suppression of yeast trafficking mutant, preliminary HTS, modulators of trafficking downstream of Golgi apparatus project, 1536-format plate, OD 615 nm (AID 637; in the data active = inhibition above about 30%). The following applies: yeast transport mutant growth, absorbance 615 nm, 18 h; stronger effect = higher value.
Setting [9] is: H69AR cells + 2 uM doxorubicin, measured here: viability with 2 uM doxorubicin, stronger effect = lower value.
The mark [10] stands for this setting: H69AR cells, compound alone cytotoxicity.

Active and inactive are the calls of the source.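 Rule for the calls, unless noted: active = viability at or under a set limit in both replicates, limit being median viability minus 3 SD (cut at about 48% in these data, passing the limit was not always enough); inconclusive = at or under the limit in just one replicate; inactive = at or above the limit in both replicates.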

We go through 16 compounds from PubChem BioAssay.

Chain of Receptor tyrosine-protein kinase erbB-2 (Homo sapiens) (P04626 whole entry, looked up): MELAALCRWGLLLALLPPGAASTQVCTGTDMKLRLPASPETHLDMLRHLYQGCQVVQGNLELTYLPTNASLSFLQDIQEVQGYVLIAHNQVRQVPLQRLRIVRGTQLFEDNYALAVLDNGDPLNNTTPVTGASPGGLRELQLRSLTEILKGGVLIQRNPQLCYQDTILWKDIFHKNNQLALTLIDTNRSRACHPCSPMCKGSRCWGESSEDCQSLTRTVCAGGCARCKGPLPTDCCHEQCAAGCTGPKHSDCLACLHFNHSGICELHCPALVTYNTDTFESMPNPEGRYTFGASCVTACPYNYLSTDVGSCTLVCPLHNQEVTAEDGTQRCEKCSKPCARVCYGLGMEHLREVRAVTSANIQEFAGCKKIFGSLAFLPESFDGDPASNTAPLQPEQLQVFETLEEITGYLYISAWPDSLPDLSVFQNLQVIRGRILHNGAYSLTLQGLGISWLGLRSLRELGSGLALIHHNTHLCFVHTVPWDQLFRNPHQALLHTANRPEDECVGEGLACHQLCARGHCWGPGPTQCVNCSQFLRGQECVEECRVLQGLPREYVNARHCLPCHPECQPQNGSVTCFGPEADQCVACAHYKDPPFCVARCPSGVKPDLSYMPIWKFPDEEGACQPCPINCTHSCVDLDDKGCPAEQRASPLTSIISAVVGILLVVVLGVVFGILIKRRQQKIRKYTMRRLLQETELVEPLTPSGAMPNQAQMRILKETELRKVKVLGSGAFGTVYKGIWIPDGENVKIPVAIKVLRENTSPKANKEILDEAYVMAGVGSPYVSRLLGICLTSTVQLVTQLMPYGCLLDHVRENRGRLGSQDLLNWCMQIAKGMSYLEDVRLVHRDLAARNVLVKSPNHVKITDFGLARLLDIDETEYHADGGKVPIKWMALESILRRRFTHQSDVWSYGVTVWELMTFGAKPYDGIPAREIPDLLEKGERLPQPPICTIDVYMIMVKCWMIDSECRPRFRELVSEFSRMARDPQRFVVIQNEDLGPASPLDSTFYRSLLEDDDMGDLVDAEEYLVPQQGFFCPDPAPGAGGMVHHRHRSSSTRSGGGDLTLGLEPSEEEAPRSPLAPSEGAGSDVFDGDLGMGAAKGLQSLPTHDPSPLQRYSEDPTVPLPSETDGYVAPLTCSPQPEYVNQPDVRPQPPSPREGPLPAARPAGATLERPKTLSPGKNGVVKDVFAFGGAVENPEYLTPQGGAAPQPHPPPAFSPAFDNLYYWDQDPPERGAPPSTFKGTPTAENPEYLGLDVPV

What is called viability is a read-out of living cells in per cent, often relative to untreated cells. What is called inhibition is the change of the read-out against control, counted positive when it falls. As to `CCn1c(C(=O)N2CCCC(C(=O)NCCCc3ccccc3)C2)cc2sccc21` (stereo not given), the viability in test [1] is 102%; in test [3], 102% (inactive); in test [4], 64.3% (inactive); in test [5], 96.7% (inactive); in test [6] (setting [9]), 93.2%; in test [6] (setting [10]) it was 96.7%. Further, the Her2 level in test [2] was 96.5% (inactive). For the same compound, the differential viability (reversal) in test [6] (H69AR cells + 2 uM doxorubicin) was 3.47% (inactive). Further, the inhibition in test [7] was -2.08% (inactive); in test [8], -9.84% (inactive).

`O=C(OCc1ccc2c(c1)OCO2)c1ccc(S(=O)(=O)N2CCCCC2)cc1`: the viability in test [1] is 75.5%; in test [3] it was 75.5% (inactive); in test [4] it was 57.9% (inactive); in test [5], 81.9% (inactive); in test [6] (setting [9]), 81.3%; in test [6] (setting [10]) it was 81.9%. Also, the Her2 level in test [2] is 84% (inactive). The differential viability (reversal) in test [6] (H69AR cells + 2 uM doxorubicin) is 0.615% (inactive). For the same compound, the inhibition in test [7] is -0.77% (inactive); in test [8] it was -2.5% (inactive).

Consider `CCOC(=O)c1ccc(N2C(=O)CC(N3CCN(C/C=C/c4ccccc4)CC3)C2=O)cc1` (stereo not given), for which the viability in test [1] is 84%; in test [3], 84% (inactive); in test [4] it was 91.4% (inactive); in test [5] it was 84.3% (inactive); in test [6] (setting [9]), 85.9%; in test [6] (setting [10]), 84.3%. Moreover, the Her2 level in test [2] is 91.5% (inactive). For the same compound, in test [6] (H69AR cells + 2 uM doxorubicin), the differential viability (reversal) is -1.62% (inactive). Besides, the inhibition was -0.64% (inactive) in test [7] and -2.5% (inactive) in test [8].

As to `Cc1nnc(SCC(=O)Nc2cc(C(F)(F)F)ccc2N2CCOCC2)o1`, the viability is 93% in test [1]; 93% (inactive) in test [3]; 93.8% (inactive) in test [4]; 86.8% (inactive) in test [5]; 89% in test [6] (setting [9]); 86.8% in test [6] (setting [10]). The Her2 level in test [2] was 99% (inactive). The differential viability (reversal) in test [6] (H69AR cells + 2 uM doxorubicin) is -2.25% (inactive). The inhibition in test [7] is -0.13% (inactive); in test [8] it was -1.83% (inactive).

As for `Cc1nc(N2CCc3ccccc32)[nH]c(=O)c1CCC(C)C`, the viability in test [1] was 87.5%; in test [3], 87.5% (inactive); in test [4] it was 72.3% (inactive); in test [5], 79.1% (inactive); in test [6] (setting [9]), 70%; in test [6] (setting [10]), 79.1%. For the same compound, the Her2 level in test [2] is 89% (inactive). In addition, in test [6] (H69AR cells + 2 uM doxorubicin), the differential viability (reversal) is 9.09% (inactive). In addition, the inhibition in test [7] is -2.99% (inactive); in test [8], 6.17% (inactive).

For `O=S(=O)(c1ccc2c(c1)nc1n2CCC1)N1CCOCC1`, the viability in test [1] was 102%; in test [3], 102% (inactive); in test [4], 102% (inactive); in test [5] it was 98.9% (inactive); in test [6] (setting [9]) it was 91.2%; in test [6] (setting [10]), 98.9%. Also, in test [2], the Her2 level was 87% (inactive). Moreover, the differential viability (reversal) in test [6] (H69AR cells + 2 uM doxorubicin) was 7.71% (inactive). Further, the figures for the inhibition in test [7] and in test [8] were -0.26% (inactive) and -4.44% (inactive), respectively.

On to `O=C(Nc1ccc(CN2CCOCC2)cc1)c1cc2ccccc2oc1=O`, for which the viability is 99.5% in test [1]; 99.5% (inactive) in test [3]; 92.2% (inactive) in test [4]; 82.6% (inactive) in test [5]; 80.6% in test [6] (setting [9]); 82.6% in test [6] (setting [10]). The Her2 level in test [2] is 88% (inactive). For the same compound, the differential viability (reversal) in test [6] (H69AR cells + 2 uM doxorubicin) was 2.02% (inactive). Moreover, the figures for the inhibition in test [7] and in test [8] were -2.37% (inactive) and 3.39% (inactive), respectively.

As to `Cc1ccc(C)c(NC(=O)CC(NCCCN2CCOCC2)C(=O)O)c1` (stereo not given), the viability in test [1] was 94%; in test [3], 94% (inactive); in test [4], 106% (inactive); in test [5], 88.3% (inactive); in test [6] (setting [9]), 96.8%; in test [6] (setting [10]), 88.3%. Further, the Her2 level in test [2] is 93.5% (inactive). Besides, in test [6] (H69AR cells + 2 uM doxorubicin), the differential viability (reversal) is -8.47% (inactive). Further, the results for the inhibition in test [7] and in test [8] were -0.78% (inactive) and 9.51% (inactive), respectively.

With `Nc1nc(N2C(=O)C3CC=CCC3C2=O)nn1-c1ccccc1` (stereo not given), the viability in test [1] is 101%; in test [3], 101% (inactive); in test [4] it was 105% (inactive); in test [5] it was 98.7% (inactive); in test [6] (setting [9]), 96%; in test [6] (setting [10]), 98.7%. Also, in test [2], the Her2 level is 130% (inactive). Also, in test [6] (H69AR cells + 2 uM doxorubicin), the differential viability (reversal) is 2.73% (inactive). Also, the values for the inhibition in test [7] and in test [8] were 1.3% (inactive) and -12.2% (inactive), respectively.

Turning to `c1ccc(-c2nnc(-c3ccco3)n2-c2ccccc2)cc1`, the viability is 81.5% in test [1]; 81.5% (inactive) in test [3]; 87% (inactive) in test [4]; 88.1% (inactive) in test [5]; 98.6% in test [6] (setting [9]); 88.1% in test [6] (setting [10]). Moreover, the Her2 level in test [2] was 78% (inactive). The differential viability (reversal) in test [6] (H69AR cells + 2 uM doxorubicin) is -10.6% (inactive). The figures for the inhibition in test [7] and in test [8] were -6.08% (inactive) and 3.61% (inactive), respectively.

Regarding `O=C(CCCn1ncn2c(cc3occc32)c1=O)N1CCc2ccccc2C1`, the viability in test [1] is 126%; in test [3], 126% (inactive); in test [4], 83.8% (inactive); in test [5], 84.7% (inactive); in test [6] (setting [9]) it was 90.5%; in test [6] (setting [10]), 84.7%. Also, the Her2 level in test [2] is 90.5% (inactive). Moreover, in test [6] (H69AR cells + 2 uM doxorubicin), the differential viability (reversal) was -5.79% (inactive). The inhibition in test [7] was -4.21% (inactive); in test [8], -6.73% (inactive).

With `CCCSc1nc2c(cnn2-c2ccc(Cl)cc2)c(=O)[nH]1`, the viability is 106% in test [1]; 106% (inactive) in test [3]; 98.1% (inactive) in test [4]; 79% (inactive) in test [5]; 82.7% in test [6] (setting [9]); 79% in test [6] (setting [10]). Further, in test [2], the Her2 level is 89.5% (inactive). In test [6] (H69AR cells + 2 uM doxorubicin), the differential viability (reversal) was -3.71% (inactive). Besides, the inhibition was -6.23% (inactive) in test [7] and 0.95% (inactive) in test [8].

For `CCCCSCCCNC(=O)CS(=O)Cc1nc(-c2cccc(C)c2)oc1C` (stereo not given), the viability was 98.5% in test [1]; 98.5% (inactive) in test [3]; 91.9% (inactive) in test [4]; 87.5% (inactive) in test [5]; 91.2% in test [6] (setting [9]); 87.5% in test [6] (setting [10]). Besides, the Her2 level in test [2] was 76% (inactive). Besides, the differential viability (reversal) in test [6] (H69AR cells + 2 uM doxorubicin) was -3.76% (inactive). The inhibition in test [7] was -1.58% (inactive); in test [8], -1% (inactive).

Turning to `COc1cccc(NC(=O)COc2ccccc2C(N)=O)c1`, the viability in test [1] is 93.5%; in test [3] it was 93.5% (inactive); in test [4], 83.1% (inactive); in test [5] it was 105% (inactive); in test [6] (setting [9]), 88.7%; in test [6] (setting [10]) it was 105%. Also, the Her2 level in test [2] is 110% (inactive). Moreover, the differential viability (reversal) in test [6] (H69AR cells + 2 uM doxorubicin) was 16% (inactive). Besides, the inhibition is 0% (inactive) in test [7] and -7.9% (inactive) in test [8].

With `COC(=O)c1[nH]c2cc(OC)ccc2c1NC(=O)CN1CCOCC1`, the viability in test [1] is 116%; in test [3], 116% (inactive); in test [4], 95% (inactive); in test [5], 94.3% (inactive); in test [6] (setting [9]), 91.3%; in test [6] (setting [10]) it was 94.3%. In addition, the Her2 level in test [2] was 90.5% (inactive). Besides, the differential viability (reversal) in test [6] (H69AR cells + 2 uM doxorubicin) is 3.07% (inactive). The inhibition was 0% (inactive) in test [7] and -4.19% (inactive) in test [8].

As to `O=C(O)c1cccc(S(=O)(=O)N2CCOCC2)c1`, the viability in test [1] is 118%; in test [3], 118% (inactive); in test [4], 95% (inactive); in test [5], 98.9% (inactive); in test [6] (setting [9]), 95.5%; in test [6] (setting [10]) it was 98.9%. Also, in test [2], the Her2 level is 121% (inactive). Also, the differential viability (reversal) in test [6] (H69AR cells + 2 uM doxorubicin) is 3.4% (inactive). Besides, the inhibition in test [7] was -1.37% (inactive); in test [8], 11.3% (inactive).
